Source: the M2OR odorant receptor database

How the values were obtained:
Settings in all cases: stereoisomer not certain
OR2M7 (Homo sapiens) = target: T1, OR2M7 (Homo sapiens) (UniProt Q8NG81)
T1 sequence (whole entry): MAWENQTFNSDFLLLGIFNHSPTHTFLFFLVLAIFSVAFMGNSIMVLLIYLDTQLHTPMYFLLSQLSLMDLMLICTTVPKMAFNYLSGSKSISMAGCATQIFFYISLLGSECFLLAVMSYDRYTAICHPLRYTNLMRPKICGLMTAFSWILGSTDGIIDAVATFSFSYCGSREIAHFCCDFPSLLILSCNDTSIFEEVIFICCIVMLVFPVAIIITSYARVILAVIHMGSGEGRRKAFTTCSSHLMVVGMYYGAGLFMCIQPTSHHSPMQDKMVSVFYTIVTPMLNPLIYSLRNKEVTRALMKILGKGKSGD
Method in brief: (§1)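 Each receptor–molecule pair is labelled responsive or non-responsive (inactive) according to whether the original authors judged the measured signal statistically different from baseline. The data were taken from the main text and supplementary material of published papers and checked for typos and inconsistencies. Assay methods differed by source, with transient luciferase assays in mammalian cell lines being common.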

OR2S2 (Homo sapiens) = target: T2, OR2S2 (Homo sapiens) (UniProt Q9NQN1)
T2 sequence (whole entry): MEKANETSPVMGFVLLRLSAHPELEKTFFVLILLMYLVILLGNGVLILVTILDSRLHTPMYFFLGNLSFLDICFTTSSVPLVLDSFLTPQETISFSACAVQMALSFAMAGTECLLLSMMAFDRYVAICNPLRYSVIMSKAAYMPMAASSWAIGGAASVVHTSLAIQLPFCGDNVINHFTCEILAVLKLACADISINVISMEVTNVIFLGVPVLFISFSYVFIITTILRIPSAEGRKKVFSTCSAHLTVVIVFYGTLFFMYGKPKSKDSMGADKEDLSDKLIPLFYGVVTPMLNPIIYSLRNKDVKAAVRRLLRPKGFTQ
Method in brief: as §1

OR2T1 (Homo sapiens) = target: T3, OR2T1 (Homo sapiens) (UniProt O43869)
T3 sequence (whole entry): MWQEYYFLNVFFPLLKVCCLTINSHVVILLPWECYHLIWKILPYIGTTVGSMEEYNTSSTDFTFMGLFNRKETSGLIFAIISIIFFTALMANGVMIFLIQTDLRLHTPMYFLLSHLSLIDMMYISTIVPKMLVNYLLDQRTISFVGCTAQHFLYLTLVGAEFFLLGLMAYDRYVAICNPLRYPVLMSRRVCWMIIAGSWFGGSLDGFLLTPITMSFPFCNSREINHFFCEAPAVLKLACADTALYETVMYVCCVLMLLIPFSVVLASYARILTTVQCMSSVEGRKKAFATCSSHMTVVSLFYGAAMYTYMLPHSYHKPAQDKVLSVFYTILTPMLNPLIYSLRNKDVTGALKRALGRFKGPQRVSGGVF
Method in brief: as §1

OR2T10 (Homo sapiens) = target: T4, OR2T10 (Homo sapiens) (UniProt Q8NGZ9)
T4 sequence (whole entry): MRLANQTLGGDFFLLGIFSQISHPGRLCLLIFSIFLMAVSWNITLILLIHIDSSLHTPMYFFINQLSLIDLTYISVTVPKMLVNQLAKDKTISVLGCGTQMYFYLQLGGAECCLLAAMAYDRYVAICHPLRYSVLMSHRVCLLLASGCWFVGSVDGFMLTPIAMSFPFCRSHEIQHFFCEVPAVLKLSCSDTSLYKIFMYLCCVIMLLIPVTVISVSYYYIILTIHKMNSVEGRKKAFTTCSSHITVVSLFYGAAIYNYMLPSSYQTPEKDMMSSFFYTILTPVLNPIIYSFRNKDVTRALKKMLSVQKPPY
Method in brief: as §1

Measured: odorant receptor agonist call;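 note: active if original authors judged signal statistically different from baseline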

CCCC(S)CCOC(C)=O (centres undefined)
inactive: all assays above

CCCC(C)=O
inactive: OR2M7 (Homo sapiens)

CCCCCC(=O)C(C)C(C)=O (centres undefined)
inactive: all assays above
